Assay outcomes deposited in PubChem BioAssay by The Scripps Research Institute Molecular Screening Center.
zfTRPN1 agonist: zebrafish TRPN1 channel agonists, primary screen, cell-based, HEK293, calcium fluorescence; 220,000 compounds, 0.18% hits; transient receptor potential cation channel N1 (TRPN1/NompC), Danio rerio; activation, % at 3 µM; AID 1424, 2008; HEK293 zebrafish TRPN1-YFP, Fluo-8 calcium fluorescence; 100% = response to 87 µM carbachol;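 active = activation above its plate's cutoff, the mean activation of test wells on that plate plus 3 SD, cut at about 19% in these data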;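 note: 0% = DMSO alone and 100% = 87 µM carbachol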
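Material – zebrafish TRPN1-YFP in HEK293 cells · Doses – 3 µM single point · Schedule – dye 1 h 37 °C plus 30 min RT · Signal – Fluo-8 calcium fluorescence, excitation 470-495 nm, emission 515-575 nm · Read-out – % activation versus carbachol response · Control set – carbachol high, DMSO low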
CHO-K1 Ca antag: M1 antagonist counterscreen hit in parental CHO-K1 cells; ATP-induced calcium, Fluo-8 fluorescence; inhibition, % at 3 µM; 360,000 compounds, 0.6% hits;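 active = inhibition above a per-plate cutoff, the plate's mean sample inhibition plus 3 SD, cut at about 24% in these data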;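 note: 0% = DMSO plus EC80 ATP and 100% = DMSO alone without ATP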
CHO-K1 Ca ag: counter-screen for M1 agonists: effect in parental CHO-K1 cells | activation, % at 3 µM | Fluo-8 calcium fluorescence; scaled to maximal ATP response, vehicle zero | AID 602248, 2012 | 360,000 compounds, 0.48% hits; in the data active = activation above about 15%;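 note: untransfected CHO-K1 host cells lacking M1 receptor as counterscreen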
CHO-K1 Ca PAM: nonselective calcium activators in parental CHO-K1 cells, primary screen, counter-screen for M1 PAM project, cell-based, Fluo-8 calcium fluorescence, full deck, 1536-well. activation, % at 3 µM. 360,000 compounds, 0.02% hits. ATP EC20; 0% at ATP EC20, 100% at ATP max;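 active = activation above the run cutoff, the mean activation of all test compounds plus 3 SD, cut at about 40% in these data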;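 note: peak over basal fluorescence ratio in a 140 s read after ATP addition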
TRPML3 ag: human TRPML3 channel agonists, primary screen, cell-based, HEK293 TRPML3-YFP, Fluo-8 calcium fluorescence, 3 µM | 220,000 compounds, 0.29% hits | AID 1448, 2008 | 100% = the carbachol control signal | activation, % at 3 µM;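 active = activation above its plate's cutoff, the mean activation of the plate's test wells plus 3 SD, cut at about 12% in these data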;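 note: 0% = DMSO only wells and 100% = carbachol wells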
Target sequence (Q8TDD5 whole entry, looked up): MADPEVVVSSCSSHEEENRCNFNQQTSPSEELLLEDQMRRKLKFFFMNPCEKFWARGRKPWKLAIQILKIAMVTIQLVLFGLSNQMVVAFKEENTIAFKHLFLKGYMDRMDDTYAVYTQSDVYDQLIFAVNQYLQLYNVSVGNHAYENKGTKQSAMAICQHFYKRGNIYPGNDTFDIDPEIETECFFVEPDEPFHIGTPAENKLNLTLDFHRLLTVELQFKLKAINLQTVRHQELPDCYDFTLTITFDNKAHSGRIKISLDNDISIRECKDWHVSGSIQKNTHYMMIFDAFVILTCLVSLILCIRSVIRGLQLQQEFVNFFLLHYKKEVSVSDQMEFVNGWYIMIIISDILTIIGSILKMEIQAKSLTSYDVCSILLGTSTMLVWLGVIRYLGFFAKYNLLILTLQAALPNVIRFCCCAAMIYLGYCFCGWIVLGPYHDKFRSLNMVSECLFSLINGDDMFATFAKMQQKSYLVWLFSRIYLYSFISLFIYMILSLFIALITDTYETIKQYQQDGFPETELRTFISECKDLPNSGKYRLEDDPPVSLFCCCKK
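Test system: TRPML3-YFP stable HEK293 cells. Doses: single point at 3 µM. Incubation: dye loading 1 h 37 °C then 30 min ambient, 125 s read. Signal: Fluo-8 calcium dye fluorescence, ex 470-495, em 515-575 nm. Measure: percent activation from peak-to-basal fluorescence ratio, scaled between DMSO and carbachol.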
Starred values were filed as active, the others as inactive; x = not tested or not shown. Sampled rows, rich in hits. Any-hit rate of the full collection: about 1.2%.

SMILES	zfTRPN1 agonist	CHO-K1 Ca antag	CHO-K1 Ca ag	CHO-K1 Ca PAM	TRPML3 ag
CC1(c2nnnn2-c2ccc3c(c2)OCCO3)CCC(=O)N1Cc1cccc(C(F)(F)F)c1 (centres undefined)	x	-20	4	17	x
CC(=O)Oc1ccc2c(c1)O/C(=C\c1ccncc1)C2=O	8	-10	18*	17	5
CSc1ccccc1C(=O)N1CCc2ccc(NC(=O)c3ccccn3)cc2C1	x	25*	6	-16	x
CC1=CCC[C@@H]2[C@]3(CC/C(=C/CO)CO)CO[C@@]2(C1)[C@@H](O)C[C@H]3C	x	-2	0	13	x
Cc1ccc(NC(=O)c2nc(S(=O)(=O)Cc3ccccc3C)ncc2Cl)cc1C	x	26*	0	-20	x
CCOC(=O)CC1C(=O)NCCN1C(=O)c1ccc(C)cc1 (centres undefined)	x	-6	0	-11	x
COc1ccccc1Oc1ccc2c(c1)C(=O)N(c1cccc3ncccc13)C2=O	9	24*	11	1	4
CCN1/C(=C/c2ccc3ccccc3[n+]2CC)C=Cc2ccccc21	-1	32*	6	-1	0
COC(=O)c1sccc1-n1cc2c(c1-c1ccccc1)c(=O)n(C)c(=O)n2C	x	-7	0	1	x
CC(=O)c1cnc2c(-c3ccc(Cl)cc3)cnn2c1C	-1	30*	-1	-8	0
COc1cc(NC(=O)c2ccccc2)c(OC)cc1NC(=O)CN1CCOCC1	1	-1	1	13	0
CCN(CC(=O)Nc1ccc(OC)cc1)C(=O)C1CC(=O)N(Cc2ccccc2)C1 (centres undefined)	x	-10	1	21	x
N#C/C(=N/Nc1ccc(OC(F)(F)F)cc1)C(N)=S	23*	22	13	-11	15*
Cc1cc(C)nc(/N=C(\N)Nc2ccc(SC(F)F)cc2)n1	36*	15	30*	-18	17*
Cc1noc(C)c1S(=O)(=O)NC(=O)C1(C)CCN1C(=O)Cc1ccc(-c2ccccc2)cc1 (centres undefined)	x	-14	3	15	x
COC(=O)c1ccc(Oc2ccc3nnc(C)n3n2)cc1	0	19	0	-2	0
O=C(CNC(=O)C1CCCCC1)Nc1cc(Cl)ccc1Cl	0	25*	-1	-14	1
NS(=O)(=O)c1ccc(CCNc2nn3c(-c4cccc(OC(F)(F)F)c4)cnc3s2)cc1	x	13	5	18	x
Cc1nnc(SCC(=O)Nc2ccccc2NC(=O)CSc2nnc(C)s2)s1	2	-5	0	16	1
Cc1cccc(C(=O)NC(=S)NNC(=O)c2cccs2)c1	5	4	15*	-10	5
Cc1ccc(C)c(N2CCN(C(=O)c3ccc(CS(=O)(=O)c4ccccc4C)o3)CC2)c1	-1	25*	3	-8	2
COc1ccccc1CNS(=O)(=O)c1ccc2c(c1)CC(C)N2C(=O)C1CCC1 (centres undefined)	x	31*	14	-10	x
COc1ccc(CNc2cc(NCCCO)c([N+](=O)[O-])c3nonc23)cc1	1	25*	-1	-16	0
CC(=O)C1=C(C)NC(=S)NC1c1cc([N+](=O)[O-])ccc1O (centres undefined)	1	-7	17*	0	0
CCCCN(C(=O)CC1CCCCC1)c1c(N)n(CCCC)c(=O)[nH]c1=O	x	-9	-1	1	x
SMILES	zfTRPN1 agonist	CHO-K1 Ca antag	CHO-K1 Ca ag	CHO-K1 Ca PAM	TRPML3 ag
CC(=O)Nc1ccc(CN2C(=O)C(C)(C)ON=C2c2ccc(C(F)(F)F)cc2)cc1	x	37*	0	-10	x
Oc1ccccc1N=N/C(=N/Nc1ccccc1O)c1ccccc1	x	-13	0	17	x
CC1(C)C(=O)Nc2ccccc2N1C(=O)COC(=O)CNS(=O)(=O)c1ccc(F)c(F)c1F	x	24*	-1	-22	x
O=C(Nc1cc(Cl)cc(Cl)c1)c1cccc(OC(F)F)c1	-2	27*	1	-10	0
COc1ccccc1C(=O)Nc1ccc2c(c1)nc(CN1CCN(C(C)=O)CC1)n2C	1	24*	-1	-7	0
Fc1ccc(Nc2nc(NCc3cccs3)nc3ccsc23)cc1	x	-3	5	5	x
CC1CCCCC12NC(=O)N(CC(=O)Nc1ccc3c(c1)OCO3)C2=O (centres undefined)	x	13	0	-9	x
C=CCN(c1ccc(F)cc1)S(=O)(=O)c1cc(C(=O)NC2CC2)ccc1Cl	x	-3	2	5	x
Cc1ccc([N+](=O)[O-])cc1S(=O)(=O)Nc1cccc(S(=O)(=O)Nc2ccccc2C(=O)O)c1	x	-6	1	16	x
COc1ccc(NC(=O)CN2CCN(c3ccc(Cl)cc3)CC2)c(OC)c1	-1	-21	0	42*	0
O=C(/C(N=Nc1cccc(C(F)(F)F)c1)=C(/O)c1cccs1)C(F)(F)F	2	2	16*	21	0
CCC(CC)c1nnc(NC(=O)COc2ccc3c(c2)OCO3)s1	x	-7	20*	18	x
Cn1c(CCN2CCCCC2)nc2cc(NC(=O)COc3ccc(Cl)cc3)ccc21	x	-6	0	17	x
COc1ccc(-c2sc3ccccc3c2-c2cc(OC)ccc2C=O)cc1	x	-18	1	9	x
O=C(CC[C@H]1O[C@@H](n2ccc(=O)[nH]c2=O)[C@H](O)[C@@H]1O)NCC(c1ccccc1)c1ccccc1	x	-21	1	18	x
CC(=O)c1ccc(NC(=O)Cn2cnc(S(=O)(=O)N3CCc4ccccc43)c2)cc1	x	25*	0	-24	x
